Published values pooled from the literature.
Organism: Mycobacterium tuberculosis variant bovis BCG
Read-out: microbial growth

CNC(=O)c1cc(Oc2ccc(NC(=O)Nc3ccc(Cl)c(C(F)(F)F)c3)cc2)ccn1
MIC (BCG): 12.5 µM

Fc1ccc(COc2ccccc2CNCc2cccnc2)cc1
MIC (ATCC35734 BCG): > 62.5 µM

COc1ccc(C=CC(=O)c2ccc(Cl)cc2Cl)cc1OC
MIC (BCG; 7 days): 200 µg/mL

c1ccc(COc2ccccc2CNCc2cccnc2)cc1
MIC (ATCC35734 BCG): > 62.5 µM

COc1ccc(C=CC(=O)c2ccccc2Br)cc1OC
MIC (BCG; 7 days): 25 µg/mL

CO[C@H]1/C=C/O[C@@]2(C)Oc3c(C)c(O)c4c(O)c(c(/C=N/N5CCN(C)CC5)c(O)c4c3C2=O)NC(=O)/C(C)=C\C=C\[C@H](C)[C@H](O)[C@@H](C)[C@@H](O)[C@@H](C)[C@H](OC(C)=O)[C@@H]1C
MIC (BCG; 6 days): < 0.78 µM

O=C(Nc1ccc2c(c1)OC(F)(F)O2)Nc1ccc(Cl)c(C(F)(F)F)c1
MIC (BCG): 3 µM

Fc1ccc(COc2ccccc2CNCc2ccccc2)cc1
MIC (ATCC35734 BCG): > 62.5 µM

CO[C@H]1/C=C/O[C@@]2(C)Oc3c(C)c(O)c4c(O)c(c(/C=N/N5CCN(C)CC5)c(O)c4c3C2=O)NC(=O)/C(C)=C\C=C\[C@H](C)[C@H](O)[C@@H](C)[C@@H](O)[C@@H](C)[C@H](OC(C)=O)[C@@H]1C
MIC (BCG): < 0.2 µg/mL

COc1ccc(C=CC(=O)c2ccccc2Cl)cc1OC
MIC (BCG; 7 days): 12.5 µg/mL
